Compound activity: PubChem, Johns Hopkins Ion Channel Center
TRPC4 act: activators of mouse TRPC4 channel. B-score at 10 µM. HEK293 TRPC4beta/mu-opioid, Fluo4 calcium fluorescence; hits give high values. AID 2237. Q9QUQ5. actives 0.49% (n = 310,000);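 active = B-score above 5 SD of library B-scores, and initial fluorescence ratio not above library mean plus 5 SD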;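 note: positive B-score marks a calcium rise read as TRPC4 activation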
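Incubation: 45 min room-temperature Fluo4 loading, 110 s read / System: HEK293 cells stably co-expressing mouse TRPC4beta and mu-opioid receptor / Signal: Fluo4 fluorescence, kinetic / Control set: buffer (low) and maximal DAMGO (high) / Measure: integrated baseline-normalised fluorescence ratio, converted to per-well B score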
TRPC6 inhibitor: mouse TRPC6 channel inhibition. Q61143. HEK293-TRPC6, membrane potential dye, ACh-evoked depolarization; hits give low values. B-score at 10 µM. actives 1.1% (n = 310,000);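 active = B-score under library mean minus 3 SD, initial fluorescence not abnormally high, positive integrated signal ratio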;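 note: B-score derived from integrated fluorescence ratio over the kinetic read; more negative B-score means stronger inhibition of depolarization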
Target sequence (Q61143 whole entry, looked up): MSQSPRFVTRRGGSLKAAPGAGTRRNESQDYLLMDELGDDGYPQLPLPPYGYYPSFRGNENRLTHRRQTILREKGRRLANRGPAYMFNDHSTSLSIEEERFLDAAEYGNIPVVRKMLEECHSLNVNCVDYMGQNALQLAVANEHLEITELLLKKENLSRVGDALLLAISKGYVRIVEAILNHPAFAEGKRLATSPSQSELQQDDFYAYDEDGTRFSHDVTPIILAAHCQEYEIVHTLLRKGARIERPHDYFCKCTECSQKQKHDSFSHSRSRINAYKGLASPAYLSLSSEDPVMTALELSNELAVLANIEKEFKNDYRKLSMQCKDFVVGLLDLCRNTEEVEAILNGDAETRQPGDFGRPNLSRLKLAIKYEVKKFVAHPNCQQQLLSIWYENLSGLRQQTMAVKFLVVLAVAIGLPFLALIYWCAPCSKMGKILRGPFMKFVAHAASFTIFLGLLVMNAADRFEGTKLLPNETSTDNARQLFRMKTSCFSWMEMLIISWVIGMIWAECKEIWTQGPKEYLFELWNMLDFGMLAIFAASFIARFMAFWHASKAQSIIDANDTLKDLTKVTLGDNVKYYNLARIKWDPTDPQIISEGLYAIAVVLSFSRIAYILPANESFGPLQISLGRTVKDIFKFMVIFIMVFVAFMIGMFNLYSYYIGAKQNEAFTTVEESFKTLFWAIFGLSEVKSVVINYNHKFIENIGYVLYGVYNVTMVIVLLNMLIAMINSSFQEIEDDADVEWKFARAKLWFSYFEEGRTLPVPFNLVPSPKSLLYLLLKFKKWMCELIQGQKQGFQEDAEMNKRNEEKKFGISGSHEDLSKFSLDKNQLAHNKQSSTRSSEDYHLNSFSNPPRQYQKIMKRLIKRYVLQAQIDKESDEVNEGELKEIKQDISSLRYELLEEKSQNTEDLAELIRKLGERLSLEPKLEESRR
TRPC4 PAM: allosteric potentiators of mouse TRPC4 channel. HEK293 TRPC4beta/mu-opioid, DAMGO EC20, Fluo-4 Ca2+ flux; hits give high values. B-score at 10 µM. actives 0.42% (n = 310,000);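 active = B-score of calcium response area above 5 SD of library B-scores, with initial fluorescence ratio within 5 SD of library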
TRPC6 activator: activates the mouse TRPC6 cation channel. Q61143. HEK293-TRPC6 membrane potential dye fluorescence; hits give high values. B-score at 10 µM. actives 0.13% (n = 310,000). AID 2550;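 active = B-score of the integrated fluorescence ratio above library mean plus 3 SD, and starting fluorescence ratio within library mean plus 5 SD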;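 note: higher score means more depolarization so channel activation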
TRPC4 block: TRPC4 (mouse) channel inhibition. actives 0.39% (n = 300,000). HEK293 TRPC4beta/mu-opioid, DAMGO-evoked Fluo4 calcium flux; hits give low values. Q9QUQ5. B-score at 10 µM;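 active = B-score over 3 SD under the library average, no early fluorescence shift, positive overall ratio signal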
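Material: HEK293 cells with stable TRPC4beta plus mu-opioid receptor expression; probe or stimulus: DAMGO in two steps, submaximal then maximal; technique: Fluo4 calcium fluorescence by kinetic imaging, 5 s 1 Hz baseline; measure: integrated fluorescence ratio relative to baseline, converted to per-well B score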
Of the large screens only hits and unclear results are named; the others gave an inactive call. The list is not random: actives were taken first. Their share in the collection is about 2.3%.

Cc1[nH]c2ccccc2c1/C=N/NC(=O)c1cccc([N+](=O)[O-])c1	none
Clc1cc(Br)ccc1OCCCNCc1ccccc1	TRPC4 act 75
Cc1nn(-c2ccccc2)c(Cl)c1/C=N/NC(=O)CNc1n[nH]c(=O)[nH]c1=O	none
Nc1nc(Cl)nc2ncn(Cc3ccccc3)c12	none
CN1CCCN(S(=O)(=O)c2ccc(Cl)c(Cl)c2)CC1	TRPC4 PAM 12
CCCC1C(=O)Nc2ccccc2N1C(=O)c1ccc(C(C)(C)C)cc1 (stereo unspecified)	TRPC4 PAM 16
CCOC(=O)C1CCN(C(=O)Nc2cc(Cl)cc(Cl)c2)CC1	none
CCCOc1ccc(/C=N/NC(=O)c2ccc(Cn3cc([N+](=O)[O-])cn3)o2)cc1	none
O=C(CSc1ccccc1)N1CCCC(N2CCN(c3ccccc3)CC2)C1 (stereo unspecified)	none
Cc1ccccc1C(=O)NC(=S)NC1CCSC1=O (stereo unspecified)	none
COc1ccc(C(CNC(=O)c2cc(SC)ccc2Cl)N(C)C)cc1 (stereo unspecified)	TRPC4 act 118
CC(C)(C)Cc1nc2ccccc2n1CCc1ccccc1	TRPC4 block -7
Cc1cc(Nc2ccc(C)c(C)c2)c2ccccc2n1	TRPC4 block -6
O=C(CN1C(=O)C2CCCCC2C1=O)N1CCN(c2ncccn2)CC1 (stereo unspecified)	none
CCN(CC)c1nc(N2CCOCC2)nc2ccccc12	TRPC4 block -6
Cc1ccc(CCNC(=O)c2nnc(CS(=O)(=O)c3ccccc3)o2)cc1	none
Cc1occc1C(=O)NC1CCCN(Cc2ccc(Cl)cc2)C1 (stereo unspecified)	TRPC4 act 62
CCOc1cccc(CN2CCCC(CCC(=O)NCc3ccccc3F)C2)c1O (stereo unspecified)	TRPC4 act 56
O=c1c2ccccc2c(=O)n2n1Cc1ccccc1C2	none
CCCCN(C)CCCNC(=O)c1ccc2c(c1)NC(=O)C(N1CCOCC1)S2 (stereo unspecified)	TRPC4 PAM 12
O=C(OCC(=O)N1CCOCC1)c1cccc(S(=O)(=O)N2CCCc3ccccc32)c1	TRPC4 PAM 15
Cc1ccccc1OCc1nnc(SCC(=O)Nc2ccc3nc(SCC(=O)Nc4ccccc4)sc3c2)n1C	none
Cc1cc(=O)[nH]c(SCC(=O)c2ccc(F)c(C)c2)n1	none
Cc1cc(C)cc(NC(=O)CSc2nc(=O)n3cc(C)ccc3n2)c1	none
CCCC(c1nnnn1CC1CCCO1)N1CCN(c2nc3ccccc3s2)CC1 (stereo unspecified)	none
CC(C)c1ccc(NC2CCCN(C(=O)c3ccnc(Cl)c3)C2)cc1 (stereo unspecified)	none
CCOc1ccc(NC2OC(CO)C(O)C(O)C2O)c([N+](=O)[O-])c1 (stereo unspecified)	none
NC1=NC(=Nc2ccc(Cl)cc2)c2ccccc21	none
Cc1ccccc1CN(C)C(=O)c1ccc2ccccc2n1	none
CC(C)n1cc(CN2CCC(C(=O)Nc3ccc(Oc4ccccc4F)cc3)CC2)cn1	none
Cc1cccc[n+]1CC(=O)Nc1ccc([N+](=O)[O-])cc1Cl	none
Cc1cc(C)cc(N(C(=O)Cc2cccs2)C(C(=O)NC2CCCCC2)c2ccccn2)c1 (stereo unspecified)	none
Cc1ccc(NC(=O)CCC(=O)OCCCC(F)(F)C(F)(F)F)cc1	none
O=C(Cn1c(NCCCO)nc2ccccc21)c1ccc(Br)cc1	TRPC4 block -7
CCCn1cnc2cc(NCc3ccc(Br)cc3)ccc21	none
COc1cc(C(=O)NCC(c2cccs2)N2CCOCC2)c([N+](=O)[O-])cc1OC (stereo unspecified)	none
CC(=O)Oc1ccc(/C=C(\NC(=O)c2ccco2)C(=O)NCc2ccccc2)cc1	TRPC4 block -7
COC(=O)C(C)Oc1cc(C)ccc1COc1ccc(-n2nc(C)n(C(F)F)c2=O)cc1 (stereo unspecified)	none
CN(CCc1ccccn1)C(=O)Nc1ccc(Cl)cc1	none
COc1ccc(NC(=O)CN(C)CCOc2ccc(Cl)cc2)cc1OC	TRPC4 PAM 15
Cc1nc(Nc2ccccc2)sc1C(=O)c1ccc(F)cc1	TRPC4 PAM 11
CCOC(=O)C1(CCOc2ccccc2)CCN(Cc2cccc(-n3cccn3)c2)CC1	TRPC4 act 98
COCCNc1c2c(nc3c(-c4ccccc4)c(C)nn13)CCCC2	none
COc1c(S(=O)(=O)NCCCn2ccnc2)ccc(Cl)c1Cl	none
COc1ccc(CN=Cc2[nH]c3ccc(Br)c(Cl)c3c2O)cc1	TRPC6 activator 16
Cc1cc(N2CCCCC2)nc2ccccc12	TRPC4 block -6
Cc1nc2ccccc2n1Cc1ccc(Br)cc1	TRPC4 block -6
Cc1nn(-c2ccccc2)c(Cl)c1C(=O)OCC(=O)NCCc1ccccc1	none
Cn1c(=O)cc(OCCCC(=O)NCCN2CCN(c3ccccc3F)CC2)c2ccccc21	none
CN(CC(=O)Nc1sc2c(c1C#N)CCCCC2)Cc1nc2ccccc2c(=O)[nH]1	TRPC4 PAM 16
Clc1ccc(CN2C3=NCCN3c3ccccc32)cc1	TRPC4 block -6
O=C(CN1C(=O)CCSc2ccc(S(=O)(=O)N3CCOCC3)cc21)Nc1cccc(F)c1	none
CCOc1ccc(S(=O)(=O)N2CCOCC2)cc1NC(=O)CSCc1c(C)noc1C	TRPC4 PAM 10
O=C(Cc1nc2ccccc2[nH]1)c1ccc([N+](=O)[O-])cc1	TRPC4 block -6
CCN(CC)CCNCC1C(=O)O[C@@H]2C[C@@]3(C)CCC[C@H](C)C3=C[C@H]12 (stereo partly specified)	TRPC4 PAM 11
Cc1ccc(CN(C(=O)c2cc(=O)c3cc(C)cc(C)c3o2)C2CCS(=O)(=O)C2)cc1 (stereo unspecified)	none
Cc1c(N(C)S(=O)(=O)c2cc(C(=O)NCC3CCCO3)ccc2Cl)c(=O)n(-c2ccccc2)n1C (stereo unspecified)	TRPC4 block -7
Cc1cccn2c(=O)c3cc(S(=O)(=O)c4ccccc4)c(=N)n(Cc4ccco4)c3nc12	TRPC4 PAM 10
CCC(CC)c1nnc(NC(=O)c2ccc(N3CCCC3=O)cc2)s1	none
CCOC(=O)Cc1csc(NC(=O)NC2(C(F)(F)F)Oc3cc(Cl)c(Cl)cc3O2)n1	TRPC4 block -7
O=[N+]([O-])c1cc(C(F)(F)F)ccc1N1CCN(S(=O)(=O)c2ccc3c(c2)CCCC3)CC1	none
CN1C(=O)C2C(c3ccc(N(C)C)cc3)NN(Cc3ccccc3)C2C1=O (stereo unspecified)	none
CCSC1=N/C(=C\c2ccc(C(=O)O)cc2)C(=O)S1	none
CC1CC(C)CN(S(=O)(=O)c2ccc(C(=O)N(c3ccccn3)C3CCCCC3)cc2)C1 (stereo unspecified)	TRPC4 block -6
Cc1ccc2c(c1)C1C=CCC1C(C(=O)NCCCN1CCOCC1)N2 (stereo unspecified)	none
COC(=O)c1cc2c(=O)c3ccccc3oc2nc1/C=C/N(C)C	TRPC4 act 69
COc1ccccc1CNCC(O)Cn1c2ccccc2c2ccccc21 (stereo unspecified)	TRPC4 act 80
CNS(=O)(=O)c1cn(CC(=O)NCc2ccc(OC)cc2)cc1S(=O)(=O)NC	none
CCCN(CCO)CCCc1ccccc1	TRPC4 PAM 11
O=C(Nc1ccc([N+](=O)[O-])cn1)C1CCCCC1	TRPC4 PAM 22
